# Bioassay records: PubChem BioAssay, Broad Institute
# FGF22 binding: binders of recombinant human FGF22 by thermal shift | Q9HCT0 | SYPRO orange fluorescence; percent of sucrose octasulfate shift, DMSO zero | activity (Tm shift, normalised), % at 9.99 µM | hit rate 1.5% among 340,000 | AID 651658;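 active = mean Tm shift, scaled 0 neutral to 100 positive control, at about 1.3% or above, every replicate too, limit read from the data; inconclusive = no clear call, values can overlap the other calls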
# ERAP1 inh: ERAP1 (human) enzyme inhibition; Q9NZ08; recombinant ERAP1, Leu-AMC fluorescence, 60 min; inhibition, % at 10.7 µM; hit rate 0.15% among 340,000;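 active = mean replicate inhibition of at least 30%, or all replicates individually reaching that 30% level; inactive = mean below 30% and not every replicate reaching it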
# ERp5 block: blocks human ERp5 reductase activity on insulin; Q15084; ERp5 insulin aggregation, absorbance 650 nm, 90 min; inhibition, % at 9.99 µM; hit rate 0.05% among 350,000; AID 651711;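 active = mean replicate inhibition above about 25%, with every replicate also reaching it, limit read from the data, passing the limit was not always enough; inconclusive = only one of those two criteria met; inactive = neither criterion met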
# PDI turbidity: blocks human protein disulfide isomerase activity | P07237 | PDI insulin aggregation turbidity, A650, 90 min | inhibition, % at 10 µM | hit rate 0.052% among 350,000 | AID 588391;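 active = mean inhibition across replicates of 30% or more, whatever share of single replicates reach that level; inconclusive = mean inhibition below 30% while every single replicate reaches 30%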
# Target sequence (P07237 whole entry, looked up): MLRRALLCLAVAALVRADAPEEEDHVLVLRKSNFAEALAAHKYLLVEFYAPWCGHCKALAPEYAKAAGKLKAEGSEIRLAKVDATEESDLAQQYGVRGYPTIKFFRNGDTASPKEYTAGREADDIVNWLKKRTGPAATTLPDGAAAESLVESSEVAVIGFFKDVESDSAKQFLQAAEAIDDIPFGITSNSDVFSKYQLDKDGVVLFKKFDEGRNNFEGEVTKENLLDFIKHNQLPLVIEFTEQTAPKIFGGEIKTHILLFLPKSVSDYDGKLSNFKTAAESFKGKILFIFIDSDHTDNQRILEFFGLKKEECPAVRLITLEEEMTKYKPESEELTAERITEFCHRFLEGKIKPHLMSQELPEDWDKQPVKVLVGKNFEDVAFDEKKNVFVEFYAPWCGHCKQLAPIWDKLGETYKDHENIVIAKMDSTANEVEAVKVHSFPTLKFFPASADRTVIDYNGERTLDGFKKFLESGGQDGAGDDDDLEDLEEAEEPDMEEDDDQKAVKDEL
# S100A4 MyoIIA: inhibitors of human S100A4 binding to myosin IIA peptide. P26447. S100A4/TAMRA-MyoIIA peptide fluorescence polarization. inhibition, % at 10.7 µM. hit rate 0.14% among 360,000. AID 652163;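 active = mean inhibition of at least 70% across replicates, with every replicate also reaching that level; inconclusive = mean inhibition reaches 70% but some replicates fall short; inactive = mean inhibition below 70%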
# Target sequence (P26447 whole entry, looked up): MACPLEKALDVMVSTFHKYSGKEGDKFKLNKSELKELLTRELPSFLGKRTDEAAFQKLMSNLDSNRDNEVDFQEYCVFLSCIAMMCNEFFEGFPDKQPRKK
#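 Assay system: human S100A4 monomer with TAMRA-labelled myosin IIA peptide / Buffer or medium: Calcium-containing HEPES buffer, pH 7.2 / Reagent: TAMRA-labelled myosin IIA heavy-chain peptide probe, 5 nM / Compound: one dose per compound / Timing: polarization read 5 min after assay mix addition, stable 5–60 min / Benchmarks: neutral control DMSO, positive control TFP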
# Hits are given with their value; – = inactive; ? = inconclusive; · = no result given. Only a selection was taken, and hits are over-represented in it overall.
SMILES,FGF22 binding,ERAP1 inh,ERp5 block,PDI turbidity,S100A4 MyoIIA
Cc1ccnc(NC(=O)CCC(=O)N(CC(=O)NC(C)(C)C)c2ccc(F)c(Cl)c2)c1,·,–,–,–,–
CSCCC(NC(=O)c1ccccc1Cl)C(=O)NNC(=O)c1ccccc1O (configuration not stated),–,–,–,–,–
CCN(CC)C(=O)c1ncn2c1C(=O)NC[C@H]2C,–,–,–,·,–
O=C(/C=C/c1ccccc1Cl)Nc1cccc(O)c1,–,–,–,–,–
c1ccc(CNc2nc(-c3cccs3)nc3ccccc23)cc1,43,–,–,–,–
O=C(C[C@H]1CC[C@H]2[C@@H](COC[C@@H](O)CN2S(=O)(=O)c2ccccc2)O1)NCCN1CCCCC1,–,–,–,·,–
O=C(N[C@@H]1CC[C@@H](CCNS(=O)(=O)c2ccccc2)O[C@H]1CO)c1cccnc1,–,–,–,·,–
CCCCC(=O)Nc1cccc(C(C)O)c1 (configuration not stated),43,–,–,·,–
O=C(C1CCCC1)N1CCCCN2[C@H](CO)[C@@H](c3ccc(C#CC4(O)CCCC4)cc3)[C@H]2C1,–,–,–,·,126
OCc1ccc(-c2cc[n+](Cc3cc4c(cc3Br)OCO4)cc2)cc1,–,–,–,·,–
O=C(NC1CCCC1)C(=O)N(Cc1cccnc1)C(C(=O)NCc1ccco1)c1ccccc1F (configuration not stated),43.5,–,–,–,–
C[C@H]1CCCCO[C@H](CN(C)C(=O)Nc2cccc3ccccc23)[C@@H](C)CN([C@@H](C)CO)C(=O)c2cc(NC(=O)Nc3ccc4c(c3)OCO4)ccc2O1,12,–,–,·,–
[C-]#[N+][C@H](O[C@@H]1O[C@H](CO)[C@@H](O)[C@H](O)[C@H]1O)c1ccccc1,–,–,–,·,–
Cc1cc(C(C)(C)C)cc(C)c1S(=O)(=O)N1CC(=O)Nc2ccccc21,1.5,–,–,–,–
C[C@H]1CN([C@@H](C)CO)C(=O)c2cc(-c3cccc(C#N)c3)cnc2O[C@@H]1CN(C)Cc1cncnc1,–,–,33.8,·,–
Cc1ccccc1C(=O)NN(C)c1nc2ccccc2nc1C(F)(F)F,·,·,·,–,·
Cc1ccc(Cn2nc(C)c(/C=N/NC(=O)c3cccnc3)c2C)cc1,43,–,–,–,–
CCCCn1c(N)c(N(CCOC)C(=O)c2cnc(C)cn2)c(=O)[nH]c1=O,–,49,–,–,–
O=S(=O)(O)c1ccc(NN=Cc2ccccc2O)cc1,44,–,–,–,–
CCOC1(c2ccccc2)CC1C(=O)N/N=C/c1cccc([N+](=O)[O-])c1 (configuration not stated),–,·,–,–,–
COc1ccc(/C=C/C(=O)c2cc3c(cc2N)OCO3)cc1,43,–,–,–,–
C/C=C/c1ccc2c(c1)O[C@H](CN(C)S(C)(=O)=O)[C@H](C)CN([C@@H](C)CO)S2(=O)=O,–,–,–,·,–
COC(=O)[C@]12CCCCC=C1N(Cc1ccc(Cl)cc1Cl)C(=O)[C@H](CC(=O)NCc1cccc(C(F)(F)F)c1)C2,1.5,–,–,·,–
CC1CCC(C(C)C)C(OC(=O)Cn2c(-c3ccc(Cl)cc3)[n+](C)c3ccccc32)C1 (configuration not stated),–,31.0,–,–,–
O=C(Nc1ccc(Cl)cn1)C1C(c2ccccc2)C1(Cl)Cl (configuration not stated),44,–,–,–,–
SMILES,FGF22 binding,ERAP1 inh,ERp5 block,PDI turbidity,S100A4 MyoIIA
COC(=O)c1cn(NC(=O)Cc2c(F)cccc2Cl)c(=O)c2ccccc12,–,–,–,–,–
O=S1(=O)Cc2cc3ccccc3cc2C1,43,–,–,–,–
O=C(Cc1ccncc1)NCC[C@@H]1CC[C@@H](NC(=O)C2CCOCC2)[C@@H](CO)O1,–,–,–,·,102
CCCNC(=O)N[C@H]1C=C[C@@H](CC(=O)N2CCN(C)CC2)O[C@@H]1CO,–,–,–,·,125
CCOC(=O)C1CCN(C(=O)Cc2ccccc2OC)CC1,56,–,–,–,–
O=C(Nc1ccc([N+](=O)[O-])cc1)Nc1ccc2c(c1)OCCO2,–,–,–,–,–
Cc1ncc([N+](=O)[O-])n1CCOC(=O)Nc1ccc([N+](=O)[O-])cc1,43.1,–,–,–,–
Cc1[nH]c2ccccc2c1C(=O)C(=O)N1CC=C(c2ccccc2)CC1,·,·,·,–,·
O=C(CCc1nnc(CCCc2ccccc2)o1)NCCN1CCOC1=O,43,–,–,–,–
COc1cc(C(=O)N2C[C@H]3CON(C)[C@H]3C[C@H]2c2ccc(N3CCCCC3)cc2)cc(OC)c1OC,–,·,–,·,–
CN(C)C(=O)C[C@@H]1CC[C@@H]2[C@H](COC[C@H](O)CN2C(=O)C2CCOCC2)O1,–,–,–,·,–
Cc1ccc(-c2cnc3c(c2)C(=O)N([C@H](C)CO)C[C@H](C)[C@@H](CN(C)C(=O)c2ccc(F)cc2)O3)cc1,–,–,–,·,–
CCC(Sc1nc(C)cc(=O)[nH]1)C(=O)Nc1nnc(C)s1 (configuration not stated),·,·,·,–,·
C[C@@H]1CCCCO[C@H](CN(C)C(=O)Nc2cccc3ccccc23)[C@@H](C)CN([C@H](C)CO)C(=O)c2cc(NC(=O)Nc3cccc4ccccc34)ccc2O1,1.6,–,–,·,–
Cc1ccc(/C=N/n2c(-c3ccccn3)n[nH]c2=S)o1,–,·,–,–,–
O=C(NCCCN1CCCC1)c1ccc(CS(=O)(=O)c2c(Cl)cccc2Cl)o1,–,–,26,–,–
O=C(CSc1ncnc2sc(-c3ccccc3)cc12)NC1CCS(=O)(=O)C1 (configuration not stated),43,–,–,–,–
CCc1cc(-c2n[nH]c(C)c2-c2nc3ccccc3n2C)c(O)cc1O,–,–,–,–,–
CCCNC(=O)N(C)C[C@@H]1Oc2ncc(C#C[C@H](C)O)cc2C(=O)N([C@@H](C)CO)C[C@H]1C,–,–,–,·,–
C/C=C/c1ccc([C@H]2[C@@H](CO)N(C(=O)C3CC3)[C@@H]2CNC(=O)CN(C)C)cc1,·,–,–,·,–
CCCNC(=O)N[C@@H]1C=C[C@@H](CC(=O)N2CCN(C)CC2)O[C@H]1CO,–,–,–,·,–
Cc1ccsc1/C=N/NC(=O)c1ccncc1,43.4,–,–,–,–
COc1ccc(-c2coc3c(C)c4oc(=O)c(CCC(=O)O)c(C)c4cc23)cc1,·,·,·,52,·
Cc1ccc(S(=O)(=O)N[C@@H]2C=C[C@@H](CC(=O)N3CCc4ccccc4C3)O[C@H]2CO)cc1,–,–,–,·,–
